Columns and labels:
[1] = tested on: phosphorylation of IκB and p65 (NF-κB signalling pathway); test: Western blot of NF-κB signalling pathway in LPS-treated RAW264.7 cells; format: cell-based; details: RAW264.7, 2, 1, 0.5 µM 1 h, then LPS 500 ng/mL 30 min
Summary of the method: (§1)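 RAW264.7 cells (2 × 10^6/well) were cultured overnight, pretreated 1 h with test compound at 2, 1 or 0.5 µM, then stimulated with LPS 0.5 µg/mL. Lysis was in RIPA, followed by SDS-PAGE and PVDF transfer. Primary antibodies (1:1000) were applied overnight at 4 °C, then HRP secondary for 1 h, with ECL detection and β-actin reference. Three repeats; densitometry given as mean ± SD.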

[2] = tested on: p-p38, p-ERK and p-JNK (MAPK signalling pathway); test: Western blot of MAPKs signalling pathway in LPS-treated RAW264.7 cells; format: cell-based; details: RAW264.7, 2, 1, 0.5 µM 1 h, then LPS 500 ng/mL 30 min
[3] = tested on: DSS-induced acute colitis in mice; test: DSS-induced acute colitis model in mice; format: in vivo, C57BL/6 mice; details: for MPO in colon tissue: day 7, E2 20 mg/kg, sulfasalazine 200 mg/kg, oral
Summary of the method: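 Male C57BL/6 mice (16–18 g; n=10 per group) received 5% (wt/vol) DSS in drinking water on days 1–7. Test compound (10 or 20 mg/kg) or sulfasalazine 200 mg/kg was given by gavage in 0.5% CMC-Na on days 1–7; control groups received vehicle. Weight, stool and DAI were scored daily. On day 8: serum ELISA (TNF-α, IL-1β, IL-6), colon length, histology, and colon MPO. Values are mean ± SEM.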

[4] = tested on: iNOS, COX2, IL-6 and TNF-α protein expression; test: Western blot of inflammatory protein expression in LPS-treated RAW264.7 cells; format: cell-based; details: RAW264.7, 2, 1, 0.5 µM 1 h, then LPS 500 ng/mL 24 h
Summary of the method: as §1

## C#CCOc1ccc(/C=C/c2cc(OC)cc(OC)c2-c2cnnn2C(=O)NCCC)cc1 [E2]
[1]
  Phosphorylation of IκB and p65 proteins: inhibited
[2]
  Expression of p-p38, p-ERK and p-JNK: inhibits the expression of p-p38, p-ERK, and p-JNK in a dose-dependent manner
[3]; 5% DSS days 1-7, oral E2 10 and 20 mg/kg
  DSS treatment-induced shortening of colon length: significantly attenuated
[3]; 5% DSS days 1-7, oral E2, vs model group
  Histopathological symptoms of colon: significantly improved these symptoms
[3]; DSS-treated mice, oral E2
  Levels of COX-2, p-NF-κB and p-Stat3 expression in colon (Western blot): decreased
  Levels of TNF-α, IL-1β and IL-6 in serum (ELISA): significantly decreased
[3]; DSS-treated mice, oral E2, RT-qPCR
  mRNA expression levels of TNF-α, IL-1β, IL-6, iNOS, COX-2 and TLR4 in colon tissue: alleviated
[3]
  MPO in colon tissue: significantly reduced
[4]
  Expression of iNOS, COX2, IL-6 and TNF-α protein: significantly inhibited

## O=C(O)c1cc(/N=N/c2ccc(S(=O)(=O)Nc3ccccn3)cc2)ccc1O [sulfasalazine, Sulfasalazine, reference compound]
[3]
  MPO in colon tissue: significantly reduced
